Test [1] deals with Opioid receptors; mu & delta (Rattus norvegicus) (UniProt P33533+P33535). Nature of the test: Selectivity ratio of Opioid receptor delta 1 to Opioid receptor mu 1. The test is classed as protein assay.
For test [2], the target named is Delta-type opioid receptor (Rattus norvegicus, UniProt P33533). Nature of the test: Inhibition of [3H]DPDPE binding to Opioid receptor delta 1 of rat brain membrane. The method in brief:
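Competition binding on Wistar rat brain synaptosomal P2 membranes in 50 mM Tris–HCl, pH 7.4. […] Delta sites were labelled with [3H]DPDPE (1 nM, Kd 2.75 nM) for 3 h at 25 °C. Nonspecific binding was taken with naloxone. Ki was derived by Cheng–Prusoff; values are means of ≥3 experiments.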

Test [3] has as its target T1, Mu-type opioid receptor (Rattus norvegicus, UniProt P33535). Nature of the test: Inhibition of [3H]DAMGO binding to Opioid receptor mu 1 of rat brain membrane. The method in brief:
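Rat brain synaptosomal P2 membranes from Wistar rats in 50 mM Tris-HCl, pH 7.4. […] Nonspecific binding was defined with naloxone. Ki was derived by Cheng-Prusoff. Values are means of at least three experiments.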

The target of test [4] is Delta-type opioid receptor (Rattus norvegicus) (UniProt P33533). Nature of the test: Percent decrease of maximum binding towards Opioid receptor delta 1 in rat brain membrane using [3H]DPDPE at 10 uM concentration. On the set-up: scale not given: the % may be the effect or the level left. The format is cell membranes.
In test [5] the target is T1, Mu-type opioid receptor. Nature of the test: Inhibition of [3H]DAMGO binding to Opioid receptor mu 1 of rat brain membrane; na= No activity.
The target in test [6] is Delta-type opioid receptor (Rattus norvegicus) (UniProt P33533). Nature of the test: Percent inhibition of [3H]DPDPE binding to Opioid receptor delta 1 of rat brain membrane at 10 uM. Further details: scale not given: the % may be the effect or the level left; call rule not given here.
For test [7], the target named is Mu-type opioid receptor (Rattus norvegicus) (UniProt P33535). Nature of the test: Percent inhibition of [3H]-DAMGO binding to Opioid receptor mu 1 of rat brain membrane at 10 uM. On the set-up: scale not given: the % may be the effect or the level left.

pKi: −log10 of the molar value. A value given as a limit tells only on which side of the number the result lay.

Delta-type opioid receptor, sequence (P33533 whole entry): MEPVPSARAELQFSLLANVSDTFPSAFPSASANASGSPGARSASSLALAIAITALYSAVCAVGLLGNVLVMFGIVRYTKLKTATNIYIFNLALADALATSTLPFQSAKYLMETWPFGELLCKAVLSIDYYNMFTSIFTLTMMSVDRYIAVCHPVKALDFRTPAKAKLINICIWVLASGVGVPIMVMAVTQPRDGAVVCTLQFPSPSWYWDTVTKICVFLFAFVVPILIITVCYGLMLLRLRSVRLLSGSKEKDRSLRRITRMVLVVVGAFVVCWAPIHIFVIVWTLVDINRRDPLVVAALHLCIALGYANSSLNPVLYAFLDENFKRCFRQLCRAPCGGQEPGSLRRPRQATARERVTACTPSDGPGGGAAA
Delta-type opioid receptor (Rattus norvegicus), sequence (P33533 whole entry): as above
Opioid receptors; mu & delta (Rattus norvegicus), sequence (P33533 whole entry, looked up): as the sequence (P33533 whole entry) above
Opioid receptors; mu & delta (Rattus norvegicus), sequence (P33535 whole entry, looked up): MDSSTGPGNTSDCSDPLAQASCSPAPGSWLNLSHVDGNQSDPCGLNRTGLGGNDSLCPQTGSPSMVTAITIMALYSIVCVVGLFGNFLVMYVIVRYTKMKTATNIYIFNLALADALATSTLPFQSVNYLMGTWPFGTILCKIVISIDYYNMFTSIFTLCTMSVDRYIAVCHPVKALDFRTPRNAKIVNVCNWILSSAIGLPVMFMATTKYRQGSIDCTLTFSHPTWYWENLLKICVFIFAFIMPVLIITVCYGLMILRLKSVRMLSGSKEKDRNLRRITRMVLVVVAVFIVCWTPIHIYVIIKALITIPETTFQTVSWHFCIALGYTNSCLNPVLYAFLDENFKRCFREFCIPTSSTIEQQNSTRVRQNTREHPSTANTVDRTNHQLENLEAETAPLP
T1 sequence (P33535 whole entry): as the sequence (P33535 whole entry, looked up) above
Mu-type opioid receptor (Rattus norvegicus), sequence (P33535 whole entry): as the sequence (P33535 whole entry, looked up) above

In the case of `NC(=O)[C@H](Cc1ccccc1)NC(=O)[C@@H](Cc1ccccc1)O/N=C/[C@@H]1CCCN1C(=O)[C@@H](N)Cc1ccc(O)cc1`, in test [1], the Selectivity amounted to 9. The figures for the pKi (in test [2]; at Mu-type opioid receptor [3]) were 4.43 and 5.39, respectively.
For `NC(=O)[C@H](Cc1ccccc1)NC(=O)[C@H](Cc1ccccc1)NC(=O)[C@H](Cc1ccccc1)NO[C@@H](N)Cc1ccc(O)cc1`, in test [4], the Activity is 30%. In addition, in test [2], the pKi (as a rule, the negative decadic logarithm of the Ki, by convention in mol/L) was less than 5.00. Besides, the Ki result at Mu-type opioid receptor [5] was “Not Active”.
With `NC(=O)[C@H](Cc1ccccc1)NC(=O)[C@H](Cc1ccccc1)NC(=O)[C@@H]1CCN(C(=O)[C@@H](N)Cc2ccc(O)cc2)C1`, the Selectivity in test [1] worked out at 1020. Moreover, the pKi in test [2] was 5.08; on Mu-type opioid receptor [3] it was 8.08.
For `NC(=O)[C@H](Cc1ccccc1)NC(=O)[C@H](Cc1ccccc1)O/N=C/[C@@H]1CCCN1C(=O)[C@@H](N)Cc1ccc(O)cc1`, in that order: 4.1, 4.70 and 3.39.
For the compound `NC(=O)[C@H](Cc1ccccc1)NC(=O)[C@@H](Cc1ccccc1)NO[C@@H]1CCCN1C(=O)[C@@H](N)Cc1ccc(O)cc1`, the Selectivity in test [1] was greater than 17. The same compound yielded an Activity in test [6] of 30%. Besides, the pKi in test [2] is less than 5.00; at Mu-type opioid receptor [3], 6.22.
In the case of `NC(=O)[C@H](Cc1ccccc1)NC(=O)[C@H](Cc1ccccc1)NC(=O)[C@@H](Cc1ccccc1)NO[C@@H](N)Cc1ccc(O)cc1`, the Activity in test [4] amounted to 18%; in test [7] it was 22%. Besides, the pKi (in test [2]; at Mu-type opioid receptor [3]) was less than 5.00 each time.
For the compound `NC(=O)[C@H](Cc1ccccc1)NC(=O)[C@H](Cc1ccccc1)NO[C@@H]1CCCN1C(=O)[C@@H](N)Cc1ccc(O)cc1`, the Selectivity in test [1] was greater than 23. Also, the Activity in test [6] is 15%. The pKi in test [2] is less than 5.00; on Mu-type opioid receptor [3], 6.36.

The values are drawn from ChEMBL document CHEMBL1139611, “Structure-activity relationships of novel endomorphin-2 analogues with N-O turns induced by alpha-aminoxy acids” (Bioorg Med Chem Lett, 2005).
